The nature of series [1]: Cytotoxicity against human MPANC96 cells assessed as inhibition of cell growth incubated for 72 hrs by MTT assay. Type of series: functional, cell-based. The settings on record: MPANC96, 72 h. The essentials:
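Cells seeded and grown to 70–80% confluence, then exposed for 72 h to a titration series (0.2–1000 nM). Viability read by MTT relative to untreated cells, with 6 replicates per concentration. IC50 fitted with a Hill-slope model.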

Series [2] can be described thus: Cytotoxicity against CD-1 mouse Primary hepatocyte assessed as inhibition of cell growth incubated for 72 hrs by MTT assay. The settings on record: primary hepatocytes. The series is classed as toxicity, cell-based.
The nature of series [3]: Half life in CD-1 mouse at 1 mg/kg,iv administration measured upto 48 hrs by LC-MS/MS analysis. The settings on record: in vivo. The series is classed as ADME, organism-based. The essentials: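 Single intravenous bolus in ICR male mice (n = 3, 6 weeks); dosing solution 0.5 mg/mL in 20% DMSO, 16% PEG, 4% dextrose in PBS. Tail-vein blood (10 μL) taken at 2, 5, 15, 30 min and 1, 2, 4, 8, 24, 48 h. Plasma quantified by LC-MS/MS against a 0.5–1000 ng/mL calibration; parameters from non-compartmental analysis.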

Series [4] is described as follows: Half life in CD-1 mouse at 10 mg/kg,po administration measured upto 48 hrs by LC-MS/MS analysis. The settings on record: in vivo. Type of series: ADME, organism-based. The essentials: (§1)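 Oral gavage in ICR male mice (n = 3); dosing solution 1 mg/mL in 20% DMSO, 16% PEG, 4% dextrose in PBS. Tail-vein blood (10 μL) taken at 15, 30 min and 1, 2, 4, 8, 24, 48 h. Plasma quantified by LC-MS/MS against a 0.5–1000 ng/mL calibration; parameters from a non-compartmental extravascular model.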

Series [5] can be described thus: AUC (0 to t) in CD-1 mouse at 10 mg/kg,po administration measured upto 48 hrs by LC-MS/MS analysis. The following applies: in vivo. Type of series: ADME, organism-based. The essentials:
as §1

The target in a further series is Mu-type opioid receptor (Homo sapiens, UniProt P35372). Nature of the series: Antagonist activity at OPRM1 (unknown origin) by cAMP assay. The series is classed as toxicity. The essentials:
(§2)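 Tested in a commercial off-target safety screening panel of 78 targets. Values reported as RC50, taken as IC50 except for agonist mode, where RC50 is EC50.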

Series [6] deals with T1, Voltage-gated inwardly rectifying potassium channel KCNH2 (Homo sapiens, UniProt Q12809). Nature of the series: Inhibition of hERG. Type of series: toxicity.
T1 sequence (Q12809 whole entry): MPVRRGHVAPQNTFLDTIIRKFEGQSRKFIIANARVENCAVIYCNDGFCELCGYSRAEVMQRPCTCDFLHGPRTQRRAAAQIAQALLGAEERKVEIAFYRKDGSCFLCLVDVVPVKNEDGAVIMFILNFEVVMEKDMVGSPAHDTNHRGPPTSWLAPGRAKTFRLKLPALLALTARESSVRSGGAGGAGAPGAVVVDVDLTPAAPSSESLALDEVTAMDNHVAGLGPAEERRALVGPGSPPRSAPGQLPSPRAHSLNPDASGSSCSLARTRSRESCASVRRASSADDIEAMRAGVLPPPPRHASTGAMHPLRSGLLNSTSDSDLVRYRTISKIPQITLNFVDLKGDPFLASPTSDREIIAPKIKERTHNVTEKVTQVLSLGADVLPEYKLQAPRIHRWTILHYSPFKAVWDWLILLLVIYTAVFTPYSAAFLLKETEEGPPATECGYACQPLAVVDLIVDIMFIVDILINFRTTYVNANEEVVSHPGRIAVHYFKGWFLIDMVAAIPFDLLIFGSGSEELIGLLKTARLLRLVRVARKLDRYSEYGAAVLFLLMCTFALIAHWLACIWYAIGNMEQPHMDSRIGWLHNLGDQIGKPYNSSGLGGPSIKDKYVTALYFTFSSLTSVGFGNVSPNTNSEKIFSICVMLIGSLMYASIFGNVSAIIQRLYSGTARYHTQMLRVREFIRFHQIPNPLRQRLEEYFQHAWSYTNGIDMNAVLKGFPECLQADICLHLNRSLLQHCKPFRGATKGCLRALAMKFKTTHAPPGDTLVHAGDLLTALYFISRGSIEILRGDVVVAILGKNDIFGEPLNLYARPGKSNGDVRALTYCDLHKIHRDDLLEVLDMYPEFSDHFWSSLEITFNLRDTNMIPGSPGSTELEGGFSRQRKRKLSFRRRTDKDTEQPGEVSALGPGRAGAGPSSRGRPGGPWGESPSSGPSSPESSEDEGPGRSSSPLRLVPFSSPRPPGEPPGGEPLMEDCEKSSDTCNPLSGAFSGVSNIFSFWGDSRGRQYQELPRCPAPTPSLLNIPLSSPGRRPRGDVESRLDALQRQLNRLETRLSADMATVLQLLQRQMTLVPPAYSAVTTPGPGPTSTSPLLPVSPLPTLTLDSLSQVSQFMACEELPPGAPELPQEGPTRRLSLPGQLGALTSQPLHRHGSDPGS
Series [7] deals with T2, Prostaglandin G/H synthase 2 (Homo sapiens, UniProt P35354).
T2 sequence (P35354 whole entry): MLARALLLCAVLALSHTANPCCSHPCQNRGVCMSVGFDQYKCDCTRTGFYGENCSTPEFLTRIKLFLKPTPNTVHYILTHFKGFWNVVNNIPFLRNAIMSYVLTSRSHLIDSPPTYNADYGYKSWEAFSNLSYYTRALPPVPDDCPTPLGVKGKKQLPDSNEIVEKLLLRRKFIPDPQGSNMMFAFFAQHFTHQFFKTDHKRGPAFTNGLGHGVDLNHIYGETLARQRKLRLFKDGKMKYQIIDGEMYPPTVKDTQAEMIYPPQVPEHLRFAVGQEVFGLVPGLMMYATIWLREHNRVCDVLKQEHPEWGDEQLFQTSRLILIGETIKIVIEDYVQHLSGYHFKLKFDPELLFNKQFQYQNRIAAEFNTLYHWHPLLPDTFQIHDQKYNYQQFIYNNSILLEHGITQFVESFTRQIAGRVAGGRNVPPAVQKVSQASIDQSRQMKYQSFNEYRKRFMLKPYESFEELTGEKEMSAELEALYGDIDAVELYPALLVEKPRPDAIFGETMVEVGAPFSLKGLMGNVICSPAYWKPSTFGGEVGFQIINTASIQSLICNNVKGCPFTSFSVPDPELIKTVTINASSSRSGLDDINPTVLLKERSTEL
Kind of series: Inhibition of COX2 (unknown origin). The series is classed as toxicity. The essentials: as §2

Series [8] deals with T1, Voltage-gated inwardly rectifying potassium channel KCNH2. Kind of series: Inhibition of hERG transfected in HEK293 cells by patch clamp assay. The series is classed as toxicity, cell-based.
Series [9] is described as follows: Drug concentration in CD-1 mouse plasma at 37.7 micromol/kg,ip administration measured after 22 hrs by LC-MS/MS analysis. The series is classed as ADME, cell-free. The settings on record: dose 37.7 µmol/kg. The essentials:
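Female CD-1 mice (n = 3) dosed ip at 37.7 μmol/kg. Blood (20 μL) taken at 0.25, 5 and 22 h, processed to plasma, and drug quantified by LC-MS/MS.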

A short description of series [10]: Stability in human plasma incubated upto 150 mins. The following applies: 2.5 h. The series is classed as ADME, cell-free.
Series [11] is described as follows: Toxicity in SCID mouse orthotopically xenografted with human Panc-1-Luc cells assessed as change in body weight at 10 mg/kg,ip administration once daily for 8 weeks. Type of series: organism-based. The following applies: in vivo, 1344 h. The essentials:
(§3)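 Male SCID mice (8 weeks) received orthotopic pancreatic implants of Panc-1-Luc cells (0.5×10^6 per mouse). Mice randomized by luciferase imaging (n=5 per group). From day 8, dosed 10 mg/kg i.p. or solvent vehicle once daily. Body weight recorded weekly; mice euthanized at day 63.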

Series [12] in a line: Stability in CD-1 mouse plasma at 37.7 micromol/kg,ip administration measured after 22 hrs by LC-MS/MS analysis. The settings on record: at 37.7 µmol/kg. The series is classed as ADME, cell-free. The essentials:
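Female CD-1 mice (n=3) dosed i.p. at 37.7 μmol/kg (equimolar across compounds). Blood (20 μL) drawn at 0.25, 5 and 22 h and processed to plasma. Drug levels quantified by LC-MS/MS.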

The test system of another series is PANC-1. Nature of the series: Cytotoxicity against […] SRC-3.2 knockdown human PANC-1 cells assessed as inhibition of cell growth incubated for 72 hrs by MTT assay. The settings on record: PANC-1, 72 h. The series is classed as functional, cell-based. The essentials: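 PANC-1 cells with stable lentiviral shRNA knockdown of SRC-3 or control shRNA; SRC-3 levels checked by western blot. Cells treated with a dose series for 72 h and viability read by MTT.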

Another series has as its system Prostate cancer organoid. Nature of the series: Antitumor activity against patient derived Prostate cancer PDX organoid assessed as reduction in organoid growth measured after 2 weeks. The settings on record: Homo sapiens. Type of series: functional, tissue-based. The essentials:
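Single cells from prostate cancer PDX tumors (collagenase I/III digest); 20000 cells embedded in collagen gel and cultured overnight, then treated or vehicle for 14 days with at least 5 wells per dose. Organoids imaged and counted on day 14; groups compared by Student t test.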

The test system of the next series is MDA-PCa-118b. Kind of series: Antitumor activity against patient derived MDA-PCa-118b cells xenografted in SCID mouse assessed as reduction in tumor burden in femur at 10 mg/kg,ip administration measured after 4 weeks by hematoxylin and eosin staining based analysis. The series is classed as functional, organism-based. The following applies: Homo sapiens. The essentials: (§4)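 AR-PDX 118b cells (1×10^5) injected via intra-femoral artery in male SCID mice (8–9 weeks). After 2 weeks, 10 mg/kg/day ip or vehicle for 4 weeks (n = 9/group). X-ray imaging every two weeks. At the end, femurs CT-scanned (5 per group) with 3D-reconstruction tumor size, and H&E histology used for tumor/femur area ratio.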

The nature of series [13]: Antitumor activity against patient derived MDA-PCa-118b cells xenografted in SCID mouse assessed as reduction in femur volume at 10 mg/kg,ip administration measured after 4 weeks by CT imaging analysis. The series is classed as functional, Homo sapiens. Details: scale not given: the % may be the effect or the level left. The essentials: as §4
Series [14] in a line: Toxicity in SCID mouse orthotopically xenografted with human Panc-1-Luc cells assessed as change in body weight at 10 mg/kg,ip administration once daily for 63 days. The series is classed as organism-based. The following applies: in vivo, 1512 h, time 63 day. The essentials: as §3
Series [15] is described as follows: Antitumor activity against human Panc-1-Luc cells orthotopically xenografted in SCID mouse assessed as reduction in tumor weight at 10 mg/kg,ip administration once daily for 63 days by weighing harvested tumors. The settings on record: time 63 day.

Structures are written as SMILES. The source made the active and inactive calls. The calls are words filed in the database; no cut-off is given here.

Chain of Mu-type opioid receptor (P35372 whole entry): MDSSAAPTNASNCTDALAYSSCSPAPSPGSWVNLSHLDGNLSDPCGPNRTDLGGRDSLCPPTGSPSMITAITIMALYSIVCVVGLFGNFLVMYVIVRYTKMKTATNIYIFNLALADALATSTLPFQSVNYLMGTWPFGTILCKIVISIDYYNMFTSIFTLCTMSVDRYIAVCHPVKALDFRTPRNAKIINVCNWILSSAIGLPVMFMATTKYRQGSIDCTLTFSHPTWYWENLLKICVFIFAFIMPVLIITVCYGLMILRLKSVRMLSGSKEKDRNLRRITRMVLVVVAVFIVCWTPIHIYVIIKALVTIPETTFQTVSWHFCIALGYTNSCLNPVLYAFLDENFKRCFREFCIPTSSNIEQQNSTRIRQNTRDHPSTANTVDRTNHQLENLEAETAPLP

As for `C/C(=N\N=c1/[nH]c2cc(F)c(F)cc2n1C)c1ccc(F)cn1`, the IC50 in series [1] stood at 28 nM; on Mu-type opioid receptor, 3100 nM; in [6], 2700 nM; in series [7], 3000 nM; in series [8] it was 1130 nM; in the series with PANC-1, 119 nM. For the same molecule, the IC50 at 72 h in [2] was over 1000 nM. The t1/2 is 22.5 h in series [3] and 14.3 h in series [4]. In [5], this molecule came in with an AUCt of 1719 ng·h/mL. In series [9], the concentration at 22 h stood at 47 nM. Also, the Stability result in [10] and in series [12] was “Stable” throughout. For the same molecule, the Activity entry in series [11] is reported as “Non-Toxic”; in series [13], over 55%; in [14] it was “Non-Toxic”; in series [15], 0.22 g. The result in the series with Prostate cancer organoid and in the series on MDA-PCa-118b was Active.
